Consider two compounds from ChEMBL document CHEMBL5712901, “DOT1L inhibition blocks multiple myeloma cell proliferation by suppressing IRF4-MYC signaling” (2019).

Activity calls are given as the source filed them. The rule behind the calls is not given here.

The subject of test [1] is RPMI-8226. Put plainly: Effect on human RPMI-8226 cells assessed as change in KLF2 mRNA level at 1 uM for 3 days by ChIP-qPCR analysis. Type of test: functional, cell-based. The conditions noted are these: time 3.0 day. In a few lines: (§1)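 ChIP-qPCR for H3K79me2 at IRF4-MYC signaling genes after 1 μM inhibitor or DMSO for 3 days. Signal normalized to input DNA. An intergenic region 28 kb upstream of KLF2 served as negative control. Mean of 3 replications ± SEM.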
(In general: Real-time PCR tracks product formation cycle by cycle.)

In test [2] the test system is MM1.S. Put plainly: Induction of apoptosis in human MM1.S cells assessed as necrotic cells at 1 uM for 3 days by annexin-V based propidium iodide staining based flow cytometric analysis (reference value: 0.064%). Type of test: functional. Conditions: time 3 day. For orientation: In flow cytometry, cells or beads pass a laser one at a time.
Test [3] has as its system RPMI-8226. The experiment in a line: Upregulation of IFN in human RPMI-8226 cells assessed as increase in ISG15 gene at 1 uM for 6 days by qRT-PCR analysis. The conditions noted are these: time 6.0 day. Type of test: functional, cell-based.
Test [4] deals with RPMI-8226. The experiment in a line: Induction of apoptosis in human RPMI-8226 cells assessed as early apoptotic cells at 1 uM for 6 days by annexin-V based propidium iodide staining based flow cytometric analysis (reference value: 8.16%). Type of test: functional. Conditions: time 6 day.
Test [5] concerns MM1.S. The experiment in a line: Induction of apoptosis in human MM1.S cells assessed as early apoptotic cells at 1 uM for 3 days by annexin-V based propidium iodide staining based flow cytometric analysis (reference value: 5.51%). In kind it is functional. The conditions noted are these: time 3 day.
Test [6] concerns MM1.S. The experiment in a line: Induction of apoptosis in human MM1.S cells assessed as late apoptotic cells at 1 uM for 6 days by annexin-V based propidium iodide staining based flow cytometric analysis (reference value: 13.4%). In kind it is functional. Conditions: time 6 day.
Test [7] has as its system MM1.S. The experiment in a line: Induction of cell cycle arrest in human MM1.S cells assessed as decrease in accumulation of cells at S phase at 1 uM for 6 days. The conditions noted are these: time 6.0 day. Type of test: functional, cell-based. In a few lines:
(§2)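 Flow cytometric cell cycle analysis of RPMI-8226 and MM.1S cells treated with 1 μM DOT1L inhibitor or DMSO for 6 days. Sub-G1, G0-G1 and S phase populations scored. Summary is from 3 replications, mean ± SEM.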

The test system of test [8] is RPMI-8226. The experiment in a line: Induction of cell cycle arrest in human RPMI-8226 cells assessed as decrease in accumulation of cells at S phase at 1 uM for 6 days. Conditions: time 6.0 day. Type of test: functional, cell-based. Put shortly: as §2
The test system of test [9] is RPMI-8226. Put plainly: Upregulation of PTGER4 gene in human RPMI-8226 cells at 1 uM for 6 days by. Conditions: time 6.0 day. In kind it is functional, cell-based.
Test [10] concerns MM1.S. The experiment in a line: Upregulation of CPED1 gene in human MM1.S cells at 1 uM for 6 days by. Type of test: functional, cell-based. Conditions: time 6.0 day. Put shortly:
(§3)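 Human myeloma lines RPMI-8226 and MM.1S exposed to 1 μM DOT1L inhibitor, or DMSO, for 6 days. Whole-genome expression profiled on gene expression microarray.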

The test system of test [11] is RPMI-8226. The experiment in a line: Upregulation of TP53TG3 gene in human RPMI-8226 cells at 1 uM for 6 days by. Conditions: time 6.0 day. In kind it is functional, cell-based.
In test [12] the test system is MM1.S. The experiment in a line: Upregulation of DDIT4L gene in human MM1.S cells at 1 uM for 6 days by. Type of test: functional, cell-based. The conditions noted are these: time 6.0 day. Put shortly:
as §3

For test [13], the system named is MM1.S. Put plainly: Upregulation of HLA-DRB5 gene in human MM1.S cells at 1 uM for 6 days by. In kind it is functional, cell-based. Conditions: time 6.0 day.
Test [14] concerns RPMI-8226. Put plainly: Upregulation of PPP1R1C gene in human RPMI-8226 cells at 1 uM for 6 days by. In kind it is functional, cell-based. Conditions: time 6.0 day.
Test [15] relates to MM1.S. The experiment in a line: Upregulation of FCGR2B gene in human MM1.S cells at 1 uM for 6 days by. Type of test: functional, cell-based. Conditions: time 6.0 day. In a few lines: as §3
For test [16], the system named is KMS-12-BM. Put plainly: Upregulation of DOT1L in human KMS-12-BM cells by qRT-PCR analysis. In kind it is functional, cell-based. In a few lines:
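Basal DOT1L transcript in untreated myeloma cell lines measured by qRT-PCR, normalized to ACTB; mean of 3 replicates with SEM.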

Test [17] has as its system RPMI-8226. The experiment in a line: Upregulation of RGS1 gene in human RPMI-8226 cells at 1 uM for 6 days by. Type of test: functional, cell-based. Conditions: time 6.0 day.
Test [18] has as its system RPMI-8226. The experiment in a line: Upregulation of ID2 gene in human RPMI-8226 cells at 1 uM for 6 days by. Conditions: time 6.0 day. In kind it is functional, cell-based.
Test [19] has as its system RPMI-8226. The experiment in a line: Upregulation of SMIM14 gene in human RPMI-8226 cells at 1 uM for 6 days by. The conditions noted are these: time 6.0 day. In kind it is functional, cell-based.
Test [20] concerns MM1.S. The experiment in a line: Upregulation of PTGER4 gene in human MM1.S cells at 1 uM for 6 days by. In kind it is functional, cell-based. Conditions: time 6.0 day.
The test system of test [21] is MM1.S. The experiment in a line: Upregulation of ALPK1 gene in human MM1.S cells at 1 uM for 6 days by. Type of test: functional, cell-based. The conditions noted are these: time 6.0 day.
Test [22] has as its system MM1.S. Put plainly: Upregulation of GTF2IRD2 gene in human MM1.S cells at 1 uM for 6 days by. Type of test: functional, cell-based. The conditions noted are these: time 6.0 day. In a few lines: as §3
For test [23], the system named is MM1.S. Put plainly: Upregulation of NREP gene in human MM1.S cells at 1 uM for 6 days by. The conditions noted are these: time 6.0 day. In kind it is functional, cell-based.
Test [24] relates to RPMI-8226. Put plainly: Upregulation of PTPN13 gene in human RPMI-8226 cells at 1 uM for 6 days by. The conditions noted are these: time 6.0 day. Type of test: functional, cell-based.
Test [25] relates to RPMI-8226. The experiment in a line: Upregulation of MMP9 gene in human RPMI-8226 cells at 1 uM for 6 days by. Type of test: functional, cell-based. The conditions noted are these: time 6.0 day.
For test [26], the system named is MM1.S. Put plainly: Upregulation of SGK1 gene in human MM1.S cells at 1 uM for 6 days by. Type of test: functional, cell-based. The conditions noted are these: time 6.0 day.
The test system of test [27] is MM1.S. Put plainly: Upregulation of RIMBP3 gene in human MM1.S cells at 1 uM for 6 days by. Type of test: functional, cell-based. The conditions noted are these: time 6.0 day.
In test [28] the test system is MM1.S. The experiment in a line: Downregulation of H3K79me2 level in human MM1.S cells at 1 uM for 3 days by ChIP-qPCR analysis. In kind it is functional, cell-based. The conditions noted are these: time 3.0 day. In a few lines: as §1
In test [29] the test system is RPMI-8226. Put plainly: Upregulation of FCGR2B gene in human RPMI-8226 cells at 1 uM for 6 days by. Type of test: functional, cell-based. The conditions noted are these: time 6.0 day. Put shortly: as §3
The test system of test [30] is RPMI-8226. Put plainly: Upregulation of FAM200B gene in human RPMI-8226 cells at 1 uM for 6 days by. Type of test: functional, cell-based. The conditions noted are these: time 6.0 day. In a few lines:
as §3

Test [31] relates to RPMI-8226. The experiment in a line: Upregulation of S100A10 gene in human RPMI-8226 cells at 1 uM for 6 days by. In kind it is functional, cell-based. Conditions: time 6.0 day.
The test system of test [32] is MM1.S. The experiment in a line: Upregulation of PRRT2 gene in human MM1.S cells at 1 uM for 6 days by. Conditions: time 6.0 day. In kind it is functional, cell-based.
For test [33], the system named is RPMI-8226. Put plainly: Upregulation of MME gene in human RPMI-8226 cells at 1 uM for 6 days by. In kind it is functional, cell-based. The conditions noted are these: time 6.0 day.
The subject of test [34] is MM1.S. The experiment in a line: Upregulation of SAP30L gene in human MM1.S cells at 1 uM for 6 days by. Type of test: functional, cell-based. The conditions noted are these: time 6.0 day.
The subject of test [35] is MM1.S. Put plainly: Upregulation of HLA-DPB1 gene in human MM1.S cells at 1 uM for 6 days by. In kind it is functional, cell-based. Conditions: time 6.0 day. Put shortly: as §3
Test [36] concerns MM1.S. Put plainly: Upregulation of IFITM3 gene in human MM1.S cells at 1 uM for 6 days by. Type of test: functional, cell-based. Conditions: time 6.0 day.
The subject of test [37] is MM1.S. The experiment in a line: Upregulation of ZSCAN31 gene in human MM1.S cells at 1 uM for 6 days by. In kind it is functional, cell-based. Conditions: time 6.0 day.
Test [38] relates to RPMI-8226. The experiment in a line: Upregulation of CHRNA6 gene in human RPMI-8226 cells at 1 uM for 6 days by. Type of test: functional, cell-based. Conditions: time 6.0 day. Put shortly:
as §3

In test [39] the test system is MM1.S. Put plainly: Upregulation of PPP1R1C gene in human MM1.S cells at 1 uM for 6 days by. Type of test: functional, cell-based. The conditions noted are these: time 6.0 day.
Test [40] relates to MM1.S. The experiment in a line: Upregulation of MS4A4A gene in human MM1.S cells at 1 uM for 6 days by. In kind it is functional, cell-based. The conditions noted are these: time 6.0 day.
Test [41] relates to RPMI-8226. The experiment in a line: Upregulation of ENC1 gene in human RPMI-8226 cells at 1 uM for 6 days by. Type of test: functional, cell-based. Conditions: time 6.0 day. In a few lines:
as §3

The test system of test [42] is RPMI-8226. The experiment in a line: Upregulation of SOAT2 gene in human RPMI-8226 cells at 1 uM for 6 days by. Type of test: functional, cell-based. The conditions noted are these: time 6.0 day.
Test [43] deals with MM1.S. The experiment in a line: Upregulation of ACOT11 gene in human MM1.S cells at 1 uM for 6 days by. In kind it is functional, cell-based. Conditions: time 6.0 day.
Test [44] deals with RPMI-8226. The experiment in a line: Upregulation of NEURL1B gene in human RPMI-8226 cells at 1 uM for 6 days by. Type of test: functional, cell-based. Conditions: time 6.0 day.
The subject of test [45] is MM1.S. Put plainly: Upregulation of TLE1 gene in human MM1.S cells at 1 uM for 6 days by. Type of test: functional, cell-based. Conditions: time 6.0 day.

With `CC(C)N(C[C@H]1O[C@@H](n2cnc3c(N)ncnc32)[C@H](O)[C@@H]1O)[C@H]1C[C@@H](CCc2nc3cc(C(C)(C)C)ccc3[nH]2)C1` [PINOMETOSTAT], the outcome in test [1], in [3], in test [7] and in test [8] was Active. In addition, the Activity in [2] is listed as 0.06%; in [4], 15%; in test [5], 3.11%; in test [6], 27.8%.

On to `CC(C)N(CCCNC(=O)Nc1ccc(C(C)(C)C)cc1)C[C@H]1O[C@@H](n2cc(Br)c3c(N)ncnc32)[C@H](O)[C@@H]1O`, for which the result in test [9], in test [10], in test [11], in test [12], in test [13] and in test [14] was Active. For the same compound, the result in [15], in test [16], in [17], in [18], in test [19] and in test [20] was Active. In addition, the outcome in [21], in test [22], in test [23], in [24], in test [25] and in test [26] was Active. Besides, the outcome in [27], in test [28], in test [29], in test [30], in [31] and in test [32] was Active. The outcome in test [33], in test [34], in test [35], in test [36], in test [37] and in test [38] was Active. The result in [39], in test [40], in [41], in test [42], in [43] and in [44] was Active. The outcome in [45] was Active.
